Data on 4 compounds can be found in paper PMC5882533 (Cancer discovery, 2018).

The test system of series [1] is MEC-1. Kind of series: Proliferation of MEC-1 cells. It counts as cell-based, human. The note with it: for proliferation: MEC-1, increasing doses, 72h.
For series [2], the system named is primary CLL cells. Kind of series: Proliferation of CpG stimulated primary CLL cells. It counts as cell-based, human. To be noted: for proliferation of CpG stimulated primary CLL cells: increasing doses, 72h continuously or 4h followed by washout. An outline of the steps: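 Primary CLL cells came from patients meeting 2008 IWCLL criteria. They were either stimulated with CpG oligonucleotides (TLR9 agonist) or left unstimulated (basal). Cells were given increasing concentrations of test compound, either continuously for 72 h or for 4 h followed by washout. Proliferation was measured by MTS assay. Data are shown per individual patient, with averages.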

The test system of series [3] is OCI-LY1. Briefly: Proliferation of OCI-LY1 cells. The class given is cell-based, human. To be noted: for proliferation: OCI-LY1, increasing doses, 72h.
Series [4] has as its system Ba/F3 (murine interleukin-3 dependent pro-B cell line) splenomegaly.
In series [5] the test system is Eμ-Myc/TCL1 leukemia/lymphoma.
A short description of series [6]: Plasma drug levels in MV4-11 tumor xenograft SCID mice. It counts as in vivo. To be noted: mouse.
Series [7] concerns the target T1, bromodomain of EP300 (p300) (Homo sapiens, UniProt Q09472).
T1 sequence (Q09472 1049-1156 limits assumed): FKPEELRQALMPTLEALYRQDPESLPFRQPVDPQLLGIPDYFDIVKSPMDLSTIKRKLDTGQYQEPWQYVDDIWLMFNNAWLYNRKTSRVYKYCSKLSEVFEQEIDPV
Kind of series: Binding affinity.

A short description of series [8]: Plasma levels in wild type B6 mice. To be noted: B6, mouse, oral, 20 mg/kg. It counts as in vivo.
The test system of series [9] is primary CLL cells co-cultured on stromal cells (9–15c and Hs27). Briefly: CLL cell viability in stromal co-culture. The class given is cell-based, human. The note with it: 1, 2 or 5μM, 72 h.
The nature of series [10]: Half-life in dogs. The note with it: dog, in vivo.
Series [11] is described as follows: Plasma exposure in Ba/F3 splenomegaly mouse model. To be noted: 2 mg/kg. The class given is in vivo.
Series [12] relates to BET family members. Kind of series: Blocking interactions mediated by the four BET family members. The class given is biochemical.
In series [13] the test system is Eμ-TCL1 CD5/CD19 positive CLL-like leukemia. Briefly: Eμ-TCL1 transgenic mice with de novo leukemia, tumor burden. The class given is in vivo, mouse.
Series [14] concerns stromal cells (9–15c and Hs27). Briefly: Stromal cell viability. It counts as cell-based.
Series [15] has as its target bromodomain of CBP (Homo sapiens, UniProt Q92793). Briefly: Binding affinity.
Series [16] has as its system healthy T-cells. Briefly: Proliferation of healthy T-cells stimulated with CD3/CD28 agonist antibodies. It counts as cell-based, human. To be noted: washout conditions.
Series [17] can be described thus: Half-life in rodents. To be noted: in vivo.

For orientation: AUC(0-t) means the area under the concentration-time curve up to a stated or last time point. Low values mean low exposure, high ones high exposure. As a reminder, the half-life is the time needed for the level to fall by half in the phase considered. Low values mean rapid decline, high ones slow decline. As a reminder, the pKd is −log10 of the Kd, conventionally taken in molar units. Low readings indicate a high Kd, high ones a low Kd.

pKd: −log10 of the molar value. “And” between values parts separate entries of the source, which are not always exact repeats. Identical values can stand only once. Bounds are passed on as bounds.

bromodomain of CBP, sequence (Q92793 1085-1192 limits assumed): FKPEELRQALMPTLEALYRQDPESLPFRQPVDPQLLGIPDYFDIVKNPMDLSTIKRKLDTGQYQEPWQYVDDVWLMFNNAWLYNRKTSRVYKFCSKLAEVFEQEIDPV

As for `Cc1sc2c(c1C)C(c1ccc(Cl)cc1)=N[C@@H](CC(=O)OC(C)(C)C)c1nnc(C)n1-2` [JQ1, reference compound], the proliferation result in series [1] and in series [3] was “Dose dependent decrease of proliferation” throughout. Also, the “proliferation of CpG stimulated primary CLL cells” value in series [2] is recorded as “Dose-dependent decrease of proliferation”.

Regarding `Cc1sc2c(c1C)C(c1ccc(Cl)cc1)=N[C@@H](CC(=O)Nc1ccc(O)cc1)c1nnc(C)n1-2` [OTX015, reference compound], the proliferation result in [1] and in series [3] was “Dose dependent decrease of proliferation” in each case. In series [4] (25 mg/kg OTX015), the “efficacy on splenomegaly relative to 2 mg/kg PLX51107” value is on record as “same level of efficacy”. Moreover, the “proliferation of CpG stimulated primary CLL cells” value in [2] is recorded as “Dose-dependent decrease of proliferation”.

Take `Cc1noc(C)c1-c1cnc2c(-c3ccc(C(=O)O)cc3)cn([C@@H](C)c3ccccn3)c2c1` [PLX51107]: in series [5] (20 mg/kg, qd, oral gavage, 70 days treatment), the survival entry is “significantly prolonged survival”. For the same compound, the tolerability result in [5] (mouse, in vivo) is given as “well tolerated”; in series [4] (mouse, in vivo), “well tolerated”. For the same compound, the AUC(0-t) is 90100 ng·h/mL and 205 µM·h in [6]; 96700 ng·h/mL and 220 µM·h in series [8]; 17700 ng·h/mL and 40 µM·h in [11]. Further, the half-life in series [6] was 2.8 h; in series [10] it was less than 3 h; in [17] it was less than 3 h. The pKd in series [7] and in [15] was roughly 7.00 throughout. Also, in series [9], the “cytotoxicity on CLL cells” value is on record as “induces significant cytotoxicity”. In series [12], the “potency in blocking interactions mediated by the four BET family members” value is listed as “low nanomolar potency”. Moreover, in [13] (20 mg/kg daily, oral gavage, eight days), the “leukemic disease burden in peripheral blood and spleen vs vehicle” value is listed as “significantly reduced leukemic disease burden”. Also, the “reduction of tumor burden compared with OTX015 (50 mg/kg, qd)” value in [13] (PLX51107 20 mg/kg, qd, thirty day study) is “more effective than OTX015”. In addition, the “effect on stromal cell viability” value in series [14] is reported as “no effect on stromal cell viability”. Further, the “IC50 compared to iBET762, JQ1, or OTX015” value in [1] (MEC-1) and in [3] (OCI-LY1) was “lower IC50” throughout. For the same compound, the proliferation entry in series [1] and in series [3] was “Dose dependent decrease of proliferation” in each case. Also, in series [4] (2 mg/kg PLX51107 dose), the inhibition of splenomegaly result is “Approximately 75%”. In addition, in series [2] (CLL cells under basal condition), the “inhibition of proliferation or toxicity” value is reported as “not observed”. Further, the “proliferation of CpG stimulated primary CLL cells” value in series [2] is on record as “Dose-dependent decrease of proliferation”. Also, the anti-proliferative effect result in series [16] is given as “no anti-proliferative effect”.

For the compound `CCNC(=O)C[C@@H]1N=C(c2ccc(Cl)cc2)c2cc(OC)ccc2-n2c(C)nnc21` [iBET762], the “proliferation of CpG stimulated primary CLL cells” value in [2] is “Dose-dependent decrease of proliferation”.
